# Key:
# [1] = test system: Mycobacterium tuberculosis; assay: Antimycobacterial activity against Mycobacterium bovis BCG by MABA; type: functional, variant bovis BCG
# Summary of the method: (§1)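 Compounds in DMSO (100× highest final concentration), diluted in 7H9GC; tested at 100, 50, 10 and 1 µg/mL in triplicate, three experiments. Frozen inoculum diluted in 7H9GC. Read visually and spectrophotometrically. […], mean given. Visual MIC = lowest concentration preventing blue-to-pink change.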
# [2] = test system: Mycobacterium tuberculosis; assay: Antimycobacterial activity against Mycobacterium bovis BCG at 100 ug/mL after 24 to 48 hrs by MABA; type: functional; details: variant bovis BCG; summary of the method: as §1
# [3] = test system: Mycobacterium tuberculosis; assay: Antimycobacterial activity against Mycobacterium bovis BCG at 50 ug/mL after 24 to 48 hrs by MABA; type: functional; details: variant bovis BCG; summary of the method: as §1
# [4] = test system: Mycobacterium tuberculosis; assay: Antimycobacterial activity against Mycobacterium bovis BCG at 10 ug/mL after 24 to 48 hrs by MABA; type: functional; details: variant bovis BCG; summary of the method: as §1
# [5] = test system: Mycobacterium tuberculosis; assay: Antimycobacterial activity against Mycobacterium bovis BCG at 1 ug/mL after 24 to 48 hrs by MABA; type: functional; details: variant bovis BCG; summary of the method: as §1
compound,measurement,setting,value
[N-]=[N+]=NC(CI)c1cn(COC(CO)CO)c(=O)[nH]c1=O (stereo unspecified),Inhibition,[1],0%
O=c1ccn(COCCO)c(=O)[nH]1,Inhibition,[1],0%
O=c1[nH]c(=O)n(COCCO)cc1Cl,Inhibition,[1],0%
[N-]=[N+]=NC(CI)c1cn(COCCO)c(=O)[nH]c1=O (stereo unspecified),inhibition at 100 µg/mL,[2],50%
same,inhibition at 50 µg/mL,[3],50%
O=c1[nH]c(=O)n(COCCO)cc1I,Inhibition,[1],0%
[N-]=[N+]=NC(CBr)c1cn(COCCO)c(=O)[nH]c1=O (stereo unspecified),inhibition at 50 µg/mL,[3],100%
[N-]=[N+]=NC(CBr)c1cn(COC(CO)CO)c(=O)[nH]c1=O (stereo unspecified),Inhibition,[1],0%
C=Cc1cn(COC(CO)CO)c(=O)[nH]c1=O,Inhibition,[1],0%
[N-]=[N+]=NC(CCl)c1cn(COCCO)c(=O)[nH]c1=O (stereo unspecified),inhibition at 100 µg/mL,[2],100%
same,inhibition at 50 µg/mL,[3],100%
same,inhibition at 10 µg/mL,[4],50%
O=c1[nH]c(=O)n(COCCO)cc1[N+](=O)[O-],Inhibition,[1],0%
CCCCCCCCCCC#Cc1cn(COC(CO)CO)c(=O)[nH]c1=O,inhibition at 100 µg/mL,[2],100%
same,inhibition at 50 µg/mL,[3],100%
same,inhibition at 10 µg/mL,[4],80%
same,inhibition at 1 µg/mL,[5],50%
O=c1[nH]c(=O)n(COC(CO)CO)cc1I [IODACYCLUR],Inhibition,[1],0%
C=C(N=[N+]=[N-])c1cn(COC(CO)CO)c(=O)[nH]c1=O,Inhibition,[1],0%
CCCCCC#Cc1cn(COCCO)c(=O)[nH]c1=O,Inhibition,[1],0%
[N-]=[N+]=NC(CCl)c1cn(COC(CO)CO)c(=O)[nH]c1=O (stereo unspecified),Inhibition,[1],0%
CO[C@H]1/C=C/O[C@@]2(C)Oc3c(C)c(O)c4c(O)c(c(/C=N/N5CCN(C)CC5)c(O)c4c3C2=O)NC(=O)/C(C)=C\C=C\[C@H](C)[C@H](O)[C@@H](C)[C@@H](O)[C@@H](C)[C@H](OC(C)=O)[C@@H]1C [RIFAMPIN],inhibition at 1 µg/mL,[5],100%
C=C(N=[N+]=[N-])c1cn(COCCO)c(=O)[nH]c1=O,inhibition at 100 µg/mL,[2],50%
same,inhibition at 50 µg/mL,[3],50%
same,inhibition at 10 µg/mL,[4],50%
CCc1cn(COCCO)c(=O)[nH]c1=O,Inhibition,[1],0%
Nc1cn(COCCO)c(=O)[nH]c1=O,inhibition at 100 µg/mL,[2],50%
same,inhibition at 50 µg/mL,[3],50%
O=c1[nH]c(=O)n(COCCO)cc1Br,Inhibition,[1],0%
CCCCCCCCCCC#Cc1cn(COCCO)c(=O)n(C#CCCCCCCCCCC)c1=O,Inhibition,[1],0%
C=Cc1cn(COCCO)c(=O)[nH]c1=O,Inhibition,[1],0%
O=c1[nH]c(=O)n(COCCO)cc1F,Inhibition,[1],0%
CCCCCCCCC#Cc1cn(COC(CO)CO)c(=O)[nH]c1=O,inhibition at 100 µg/mL,[2],100%
same,inhibition at 50 µg/mL,[3],100%
same,inhibition at 10 µg/mL,[4],60%
Cc1cn(COCCO)c(=O)[nH]c1=O,Inhibition,[1],0%

# From ChEMBL document CHEMBL1146361, “Studies on acyclic pyrimidines as inhibitors of mycobacteria” (Bioorg Med Chem, 2007)
